Data: ChEMBL document CHEMBL1269005, “Synthesis and biological evaluation of polyenylpyrrole derivatives as anticancer agents acting through caspases-dependent apoptosis” (J Med Chem, 2010)
Calls of active or inactive are those of the source. The rule behind the calls is not given here.

How the values were obtained:
[1] = tested on: A549; test: Cytotoxicity against human A549 cells after 48 hrs by alamar blue assay; type: functional, cell-based; conditions: A549, 48 h
[2] = Cytotoxicity against human BEAS2B cells uo to 80 uM after 48 hrs by alamar blue assay; type: cell-based; conditions: beas-2b
Outline: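 Beas-2b cells seeded at 5000/well in RPMI 1640 + 10% FBS, 24 h at 37 °C, 5% CO2; then treated 0-80 μM in triplicate per concentration, 0.1% DMSO final, 48 h. Viability read by Alamar Blue per manufacturer's protocol; mean ± SE of three separate experiments.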

[3] = tested on: A549; test: Cell cycle arrest in human A549 cells assessed as accumulation at sub-G1 phase after 48 hrs using propidium iodide staining by flow cytometry; type: functional, cell-based
Outline: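 A549 cells treated 0-5 μM (0.31-5 μM) or 0.1% DMSO vehicle for 48 h. 5 × 10^5 cells fixed in 70% ethanol on ice ≥2 h, stained with RNase (200 μg/mL) and PI (10 μg/mL) 30 min at room temperature; sub-G1 fraction by flow cytometry, ≥10 000 cells per sample; mean ± SE of three experiments.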

[4] = tested on: A549; test: Induction of apoptosis in human A549 cells assessed as increase in DNA breaks at 5 uM after 24 hrs by flow cytometry based TUNEL assay; type: functional
Outline: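 A549 cells exposed to 5 μM for various times. 5 × 10^5 cells fixed in 1% paraformaldehyde and 70% ethanol, TdT reaction with DIG-dUTP 30 min at 37 °C, anti-DIG-fluorescein 30 min in the dark, then PI (5 μg/mL) plus RNase A (100 μg/mL) 30 min; fluorescence by flow cytometry. One of three repeats shown.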

[5] = tested on: A549; test: Induction of autophagy in human A549 cells assessed as acridine orange stain incorporation at 5 uM after 24 hrs by fluorescence microscopic analysis; type: functional, cell-based
[6] = tested on: A549; test: Induction of apoptosis in human A549 cells assessed as blockade of sub-G1 phase increase at 5 uM after 36 hrs using propidium iodide staining by flow cytometry in presence of Z-VAD-fmk; type: functional, cell-based
Outline: (§1)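 Ethanol-fixed cells stained with RNase (200 μg/mL) and PI (10 μg/mL) 30 min; sub-G1 population by flow cytometry on ≥10 000 cells; mean ± SE of three experiments.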

[7] = tested on: A549; test: Induction of apoptosis in human A549 cells assessed as blockade of sub-G1 phase increase at 5 uM after 36 hrs using propidium iodide staining by flow cytometry in presence of N-acetyl-cysteine; type: functional, cell-based; outline: as §1
[8] = tested on: A549; test: Induction of apoptosis in human A549 cells assessed as blockade of sub-G1 phase increase at 5 uM after 36 hrs using propidium iodide staining by flow cytometry in presence of 4,4'-diisothiocyano- 2,2'-stilbenedisulfonic acid; type: functional, cell-based; outline: as §1
[9] = tested on: A549; test: Induction of apoptosis in human A549 cells assessed as loss of mitochondria membrane potential at 5 uM after up to 48 hrs using 3,3'-diethyloxacarbocyanine iodide staining by flow cytometry; type: functional, cell-based
Outline: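 A549 cells treated with 5 μM or 0.1% DMSO for indicated times; 5 × 10^5 cells stained with 50 nM DiOC2(3), 15 min, 37 °C, dark, washed in cold PBS. Flow cytometry, excitation 488 nm, emission 525 nm (FL-1); low-uptake cells scored as mitochondrial damage against untreated controls. One of three repeats shown.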

[10] = tested on: A549; test: Induction of apoptosis in human A549 cells assessed as loss of mitochondrial cytochrome c at 5 uM after up to 48 hrs by Western blotting; type: functional, cell-based
Outline: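 A549 cells treated 5 μM or 0.1% DMSO for 36 or 48 h. Cells homogenized in sucrose/HEPES buffer A on ice, then spun at 750g twice and 10000g for 60 min at 4 °C; pellet taken as mitochondrial fraction, supernatant as cytosolic. Cytochrome c in each fraction by Western blot. One of three repeats shown.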

[11] = tested on: A549; test: Induction of apoptosis in human A549 cells assessed as decrease of procaspase-3 level after 36 hrs by Western blotting; type: functional, cell-based
Outline: (§2)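 A549 cells exposed 0-10 μM or 0.1% DMSO for 36 h; lysed in SDS sample buffer, boiled, SDS-PAGE, PVDF transfer, blocked in 5% milk PBST, primary antibody overnight, HRP secondary with chemiluminescence. Probed for pro-caspase 3, pro-caspase 9, PARP, Bcl-2, Bax, Bak, actin. One of three repeats shown.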

[12] = tested on: A549; test: Induction of apoptosis in human A549 cells assessed as decrease of procaspase-9 level after 36 hrs by Western blotting; type: functional, cell-based; outline: as §2
[13] = tested on: A549; test: Induction of apoptosis in human A549 cells assessed as cleavage of PARP at 5 uM after 36 hrs by Western blotting; type: functional, cell-based
[14] = tested on: A549; test: Induction of apoptosis in human A549 cells assessed as cleavage of caspase-8 at 5 uM after 36 hrs by Western blotting; type: functional, cell-based
[15] = tested on: A549; test: Induction of apoptosis in human A549 cells assessed as reduction of Bcl-2 protein level at 5 uM after 36 hrs by Western blotting; type: functional, cell-based; outline: as §2
[16] = tested on: A549; test: Induction of apoptosis in human A549 cells assessed as increase of Bak protein level at 5 uM after 36 hrs by Western blotting; type: functional, cell-based; outline: as §2
[17] = tested on: A549; test: Induction of apoptosis in human A549 cells assessed as increase of Bax protein level at 5 uM after 36 hrs by Western blotting; type: functional, cell-based; outline: as §2
[18] = tested on: A549; test: Induction of apoptosis in human A549 cells assessed as increase of p53 protein level at 5 uM after 2 hrs by Western blotting; type: functional, cell-based
Outline: (§3)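 A549 cells given 5 μM or 0.1% DMSO for 0-16 h; SDS lysates run on SDS-PAGE, transferred to PVDF, blocked in 5% milk PBST, primary antibody overnight, HRP secondary and chemiluminescence. p53, p21 and actin probed; one of three repeats shown.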

[19] = tested on: A549; test: Induction of apoptosis in human A549 cells assessed as increase of p53 protein level at 5 uM after 8 hrs by Western blotting; type: functional, cell-based; outline: as §3
[20] = tested on: A549; test: Antitumor activity against human A549 cells xenografted in BALB/c nude mouse assessed as inhibition of tumor growth at 3 mg/kg, sc qd for 5 days; type: functional, organism-based; set-up: dose 3 mg/kg
Outline: (§4)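 Female athymic BALB/c nu/nu mice, 6-8 weeks, 18-22 g; 1 × 10^7 A549 cells implanted sc on back. At 80-120 mm3 tumors, randomized (six per group, day 0); daily sc dosing days 0-4 in 20% Tween 80/saline, >1.5 cm from tumor; vehicle controls. Tumor L and W measured to day 21-28; TV = (L × W2)/2, RTV = TVn/TV0. Activated caspase-3 immunohistochemistry on formalin-fixed paraffin tumor sections (day 28 after inoculation).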

[21] = tested on: A549; test: Antitumor activity against human A549 cells xenografted in BALB/c nude mouse assessed as increase in activated caspase-3 protein expression in tumor at 3 mg/kg, sc qd for 5 days by immunohistochemistry; type: functional, organism-based; set-up: dose 3 mg/kg; outline: as §4
[22] = tested on: Mus musculus; test: Toxicity in human A549 cells xenografted BALB/c nude mouse assessed as histological changes in brain at 3 mg/kg, sc qd for 5 days; type: organism-based; set-up: dose 3 mg/kg, route subcutaneous; conditions: in vivo, 120 h
Outline: (§5)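 Xenograft setting: female athymic BALB/c nu/nu mice bearing sc A549 tumors (80-120 mm3 at day 0), six per group, daily sc dosing days 0-4 in 20% Tween 80 in saline; vehicle controls. Body weight recorded three times weekly up to days 21-28. Brain, liver and kidney fixed in 4% formalin, paraffin-embedded and sectioned for histology.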

[23] = tested on: Mus musculus; test: Toxicity in human A549 cells xenografted BALB/c nude mouse assessed as histological changes in liver at 3 mg/kg, sc qd for 5 days; type: organism-based; set-up: dose 3 mg/kg, route subcutaneous; conditions: in vivo, 120 h; outline: as §5
[24] = tested on: Mus musculus; test: Toxicity in human A549 cells xenografted BALB/c nude mouse assessed as histological changes in kidney at 3 mg/kg, sc qd for 5 days; type: organism-based; set-up: dose 3 mg/kg, route subcutaneous; conditions: in vivo, 120 h; outline: as §5
[25] = tested on: Mus musculus; test: Toxicity in human A549 cells xenografted BALB/c nude mouse assessed as change in body weight at 3 mg/kg, sc qd for 5 days; type: organism-based; set-up: dose 3 mg/kg, route subcutaneous; conditions: in vivo, 120 h; outline: as §5

Question: For `C/C=C/C=C/C=C/C=C/c1cc(OC)c(C)c(=O)o1`, which IC50 [1] is on record?
Answer: > 20 µM

Question: Which IC50 [1] does the source give for `O=c1cc(O)cc(/C=C/C=C/C=C/C=C/c2[nH]ccc2Cl)o1` here?
Answer: > 20 µM

Question: With `COc1cc(/C=C/C=C/C=C/C=C/c2cccc(Cl)c2)oc(=O)c1C` as the compound, how does the IC50 [1] read?
Answer: > 20 µM

Question: For `COc1cc(/C=C/C=C/C=C/C=C/c2[nH]ccc2Cl)oc(=O)c1C` [AUXARCONJUGATIN A], which IC50 [1] is on record?
Answer: 1.2 µM

Question: Which IC50 [1] does the source give for `COc1cc(/C=C/C=C/C=C/C=C/c2sccc2Cl)oc(=O)c1` here?
Answer: > 20 µM

Question: With `COc1cc(/C=C/C=C/C=C/C=C/c2ccccc2Cl)oc(=O)c1C` as the compound, how does the IC50 [1] read?
Answer: > 20 µM

Question: Which IC50 [1] does the source give for `COc1cc(/C=C/C=C/C=C/C=C/c2sccc2Cl)oc(=O)c1C` here?
Answer: > 20 µM

Question: Which IC50 [1] does the source give for `CCCCc1c(OC)cc(/C=C/C=C/C=C/C=C/c2[nH]ccc2Cl)oc1=O` here?
Answer: 5 µM

Question: For `COc1cc(/C(C)=C/C=C/C=C/C=C/c2[nH]ccc2Cl)oc(=O)c1C`, which IC50 [1] is on record?
Answer: 5.2 µM

Question: With `CCCCc1c(OC)cc(/C(C)=C/C=C/C=C/C=C/c2[nH]ccc2Cl)oc1=O` as the compound, how does the IC50 [1] read?
Answer: 0.01 µM

Question: What about the Activity [2] of the same compound?
Answer: Non-toxic

Question: What about the Activity [3] of the same compound?
Answer: Dose-dependent effect

Question: What about the Activity [4] of the same compound?
Answer: 47%

Question: What about the Activity [5] of the same compound?
Answer: inactive

Question: What about the Activity [6] of the same compound?
Answer: Active

Question: What about the Activity [7] of the same compound?
Answer: inactive

Question: What about the Activity [8] of the same compound?
Answer: inactive

Question: And the Activity [9]?
Answer: Active

Question: And the Activity [10]?
Answer: Active

Question: And the Activity [11]?
Answer: Dose-dependent effect

Question: And the Activity [12]?
Answer: Dose-dependent effect

Question: What about the Activity [13] of the same compound?
Answer: Active

Question: And the Activity [14]?
Answer: inactive

Question: And the Activity [15]?
Answer: Active

Question: And the Activity [16]?
Answer: Active

Question: What about the Activity [17] of the same compound?
Answer: inactive

Question: What about the Activity [18] of the same compound?
Answer: Active

Question: And the Activity [19]?
Answer: Active

Question: And the Activity [20]?
Answer: Active

Question: What about the Activity [21] of the same compound?
Answer: Active

Question: And the Activity [22]?
Answer: Non-toxic

Question: What about the Activity [23] of the same compound?
Answer: Non-toxic

Question: What about the Activity [24] of the same compound?
Answer: Non-toxic

Question: And the Activity [25]?
Answer: Non-toxic

Question: For `Cc1c(O)cc(/C=C/C=C/C=C/C=C/c2[nH]ccc2Cl)oc1=O`, which IC50 [1] is on record?
Answer: > 20 µM

Question: Which IC50 [1] does the source give for `CC\C(=C/C=C/C=C/C=C/c1[nH]ccc1Cl)c1cc(OC)c(C)c(=O)o1` here?
Answer: 5.6 µM

Question: For `COc1cc(/C(C)=C/C=C/C=C/C=C/c2[nH]ccc2Cl)oc(=O)c1`, which IC50 [1] is on record?
Answer: 2.5 µM

Question: What does the source list for `COc1cc(/C=C/C=C/C=C/C=C/c2[nH]ccc2Cl)oc(=O)c1` [AUXARCONJUGATIN B]?
Answer: IC50 [1]: 0.6 µM; Activity [2]: Non-toxic; Activity [3]: Dose-dependent effect; Activity [4]: 42%; Activity [5]: inactive; Activity [6]: Active; Activity [7]: inactive; Activity [8]: inactive; Activity [9]: Active; Activity [10]: Active; Activity [11]: Dose-dependent effect; Activity [12]: Dose-dependent effect; Activity [13]: Active; Activity [14]: inactive; Activity [15]: Active; Activity [16]: Active; Activity [17]: inactive

Question: Which IC50 [1] does the source give for `COc1cc(/C=C/C=C/C=C/C=C/c2c(Cl)ccn2S(C)(=O)=O)oc(=O)c1C` here?
Answer: > 20 µM
